# Compounds with a hit are over-represented: about 5.5% of the library has one in this group of screens.
# RAM network inh: yeast RAM network inhibition; inhibition, % at 50 µM; S. cerevisiae dse1pr::URA3 reporter, 5-FOA growth OD615, 2 d; analog-sensitive cbk1-as2 kinase mutant strain; 1.8% of 190,000 active;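 active = inhibition above a set limit, 3 SD over mean compound inhibition, cut at about 8.4% in these data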;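 also: 0% = DMSO-only wells with no growth and 100% = 10 µM 1-NA-PP1 full growth; inhibition rescues growth on 5-FOA so higher OD means more RAM inhibition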
# Yeast growth inh: reduces growth of yeast BB579 in restrictive medium | inhibition, % at 10 µM | 0.51% of 140,000 active | AID 804 | S. cerevisiae BB579 growth, OD615, 48 h;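 active = inhibition above a set limit, 3 SD over the mean compound inhibition, cut at about 44% in these data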
#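 Test system: DeaD yeast strain BB579 / Buffer or medium: restrictive glucose-based CSMM-D medium / Doses: single 10 µM dose / Schedule: 4 h cell preincubation, 48 h compound exposure, 30 °C humidified / Technique: culture absorbance at 615 nm / Controls: amphotericin B positive control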
# WT yeast gro inh: growth inhibition of WT yeast, mitochondrial fusion screen. mitochondrial fusion phenotypic screen, WT strain. inhibition, % at 10 µM. 2.1% of 190,000 active. AID 1362; in the data active = inhibition above about 58%; tested in S. cerevisiae
# Yeast life ext: extends the lifespan of yeast; S. cerevisiae growth with nicotinamide, OD615; deaD strain in restrictive glucose medium; inhibition of the nicotinamide effect, % at 10 µM; 0.68% of 130,000 active; AID 775;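 active = inhibition above a set limit, placed 3 SD over the median of all compounds, cut at about 26% in these data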;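 also: 0% = nicotinamide-treated wells and 100% = cells grown without nicotinamide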
#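 Assay system: DeaD-strain S. cerevisiae. Medium: CSMM-D glucose medium, restrictive. Reagent: nicotinamide, 1.5 mM, co-present with compound. Compound: 10 µM single point, 0.25% DMSO. Schedule: culture preincubation 4 h, compound exposure 48 h, both 30 °C. Detection: absorbance at 615 nm.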
# KCC2 mod: modulates chloride dependent transport by human KCC2. Q9H2X9. KCC2 cells, thallium flux FluoZin-2 fluorescence. B-score of Tl+ flux slope (higher = more flux/activation; lower = inhibition) at 10 µM. 2.2% of 190,000 active. AID 1456;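 active = thallium flux slope and its plate-corrected score both differing from the plate sample mean at a set confidence after two filtering rounds, in either direction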;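 also: slope of fluorescence scaled to starting intensity during 10 to 20 s after thallium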
# KCC2 secondary: KCC2 (human) modulation, secondary assay | shares compounds with KCC2 mod | HEK293-KCC2, thallium flux, FluoZin2 fluorescence; active compounds read high | AID 1713 | 15% of 3,700 active | normalised thallium flux (F/F0 slope) at 10 µM;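 active = thallium flux slope above the same plate's solvent-only control mean plus 3 SD; inconclusive = the two replicate wells disagree; inactive = no significant difference from solvent-only control wells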
# KCC2 bumet counter: thallium flux despite bumetanide block in KCC2 cells, secondary assay 3; shares compounds with KCC2 mod; HEK293-KCC2 + bumetanide/ouabain, thallium flux FluoZin2; active compounds read high; normalized thallium flux at 10 µM; 49% of 3,700 active; AID 1714;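 active = thallium entry rate above the same plate's blocked-transporter control wells by more than 3 SD; inconclusive = the two repeat wells disagree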;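 also: raw slope of fluorescence over initial fluorescence between 10 and 20 s after thallium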
# KCC2 secondary2: confirmation of human KCC2 transport modulators. AID 1715. shares compounds with KCC2 mod. normalized thallium flux at 10 µM. 23% of 3,700 active. HEK293-KCC2, thallium flux FluoZin2 fluorescence; actives lie on both sides; F/F0 rise rate, 10–20 s post-thallium;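 active = thallium flux slope more than 3 SD above or below the plate's solvent-only control mean, mostly below; inconclusive = the two repeat wells disagreed; inactive = no significant shift from solvent-only controls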;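 also: raw slope with 0.1% DMSO as baseline and bumetanide as block control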
# HEK counter1: counter-screen for KCC2 modulators: effect in parental HEK293 cells. thallium flux rate (normalised fluorescence) at 10 µM. shares compounds with KCC2 mod. thallium flux FluoZin2, ouabain; baseline-ratio fluorescence slope, 10–20 s after thallium. AID 1716. 46% of 3,700 active;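 active = thallium flux rate significantly above the same plate's solvent-only control wells, beyond their mean plus 3 SD; inconclusive = the two replicate wells gave conflicting results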
# KCC2 retest ouab: modulates human KCC2 on retest with ouabain; shares compounds with KCC2 mod; HEK293-KCC2, thallium flux FluoZin2 fluorescence; bidirectional: low = inhibitor, high = activator; raw Tl+ flux slope (below DMSO = inhibition, above = activation) at 10 µM; 48% of 3,700 active; AID 1717;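 active = thallium flux slope beyond 3 SD from same-plate DMSO control mean in most replicates, usually higher, sometimes lower; inconclusive = repeat tests gave conflicting results; inactive = no significant difference from controls in most replicates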;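 also: slope of initial-normalized fluorescence between seconds 10 and 20 after thallium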
# HEK293 Tl flux2: acts in parental HEK cells, second KCC2 counter-screen | shares compounds with KCC2 mod | HEK293 parental, thallium flux FluoZin-2 fluorescence slope | thallium flux slope at 10 µM | 33% of 3,700 active | AID 1718;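 active = thallium flux slope above the same plate's solvent-control mean plus 3 SD in both duplicate wells; inconclusive = duplicate wells that disagreed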;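 also: run without ouabain in cells lacking the KCC2 cotransporter; slope of fluorescence scaled to its starting value between 10 and 20 s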
# An asterisk follows results filed as active; u = inconclusive; x = no result shown.
SMILES,RAM network inh,Yeast growth inh,WT yeast gro inh,Yeast life ext,KCC2 mod,KCC2 secondary,KCC2 bumet counter,KCC2 secondary2,HEK counter1,KCC2 retest ouab,HEK293 Tl flux2
CCn1c(COc2ccccc2OC)nnc1SCC#N,-1,-38,-2,-15,x,x,x,x,x,x,x
CCOC(=O)c1c2c([nH]c(=S)c1C#N)CCCC2,x,x,x,x,11*,0.011,0.011*,0.033,u,u,0.012
Cc1ccccc1OCC(=O)N=Nc1c(O)n(C)c2ccccc12,x,x,x,x,28*,u,0.029*,0.035,0.029*,0.031*,0.022*
COc1ccc(NC(=S)NC(=O)c2csnn2)cc1,3,x,-2,x,138*,0.089*,0.11*,0.12*,0.13*,0.12*,0.12*
CCOC(=O)COc1ccc(/C=C2\NC(=S)N(CC)C2=O)cc1,2,0,5,-1,-6.2*,0.0068,0.011*,0.029,0.0066,0.014*,0.01
O=C(CSc1nc2ccccc2c(=O)n1Cc1ccc(F)cc1)NCc1cccs1,7,-22,-37,-2,27*,0.0066,0.031*,0.05*,0.035*,0.038*,0.036*
N#Cc1ccc(NC(=S)NC(=O)CCc2ccc(S(=O)(=O)N3CCOCC3)cc2)cc1,4,x,-9,x,0.82,x,x,x,x,x,x
O=c1[nH]nc(Sc2ncnc3sccc23)n1CCc1ccccc1,0,-20,-10,-1,-3.2*,0.0096,0.0072,0.031,0.0039,0.019,0.012
CCC1=NN2C(=N)/C(=C\c3cccn3-c3ccc(Cl)cc3)C(=O)N=C2S1,0,x,29,x,18*,u,0.043*,0.03,0.014*,0.027,0.011*
CCOC(=O)N1CCN(C(=O)c2ccc3c(=O)n(Cc4ccc(Cl)cc4)c(=S)[nH]c3c2)CC1,1,-4,-2,-4,x,0.0063,0.015*,0.032,0.013*,u,0.016*
Cc1ccc(-n2cccc2/C=C2\C(=N)N3N=C(c4ccco4)SC3=NC2=O)cc1,0,x,44,x,3.9,x,x,x,x,x,x
Cc1ccccc1-c1ccc(=O)n(CC(=O)Nc2ccc(-n3cnnn3)cc2)n1,x,x,x,x,1.4,x,x,x,x,x,x
CCn1c(=S)[nH]c2cc(Cl)ccc21,x,x,x,x,10*,u,0.024*,u,0.022*,0.031*,0.019*
O=c1[nH]c2ccccc2nc1CCc1ccccc1,4,x,12,x,-1.2,x,x,x,x,x,x
CCOC(=O)c1ccc(NC(=O)c2nc[nH]c2C(=O)N[C@@H](CC(C)C)C(=O)OCc2ccccc2)cc1,x,x,x,x,0.41,x,x,x,x,x,x
CCOC(=O)Cc1csc(NC(=S)NC(=O)c2ccc([N+](=O)[O-])cc2)n1,4,-15,3,-2,9.8*,0.016*,0.036*,0.033,0.025*,0.041*,0.012
COc1ccc(CN2C3CCCC2CC(NC(=O)Nc2ccccc2C)C3)cc1 (stereo not drawn),1,-40,8,x,2.5*,0.0064,0.0046,0.027,u,0.017,0.01
Cc1cccc(NC(=S)NNC(=O)c2ccco2)c1,1,9,-5,-17,x,x,x,x,x,x,x
CCN1CCN(C(c2ccccc2)c2nnnn2Cc2ccccc2)CC1 (stereo not drawn),3,-27,-16,x,-4.9*,0.014,0.0052,0.03,0.0073,0.016,0.0091
O=C(Nc1cc(S(=O)(=O)N2CCCCC2)ccc1O)c1ccccc1NS(=O)(=O)c1ccc(F)cc1,7,-48,-4,6,-0.086,x,x,x,x,x,x
CC1CCCN(c2nc(NCc3ccco3)nc(N)c2[N+](=O)[O-])C1 (stereo not drawn),0,-31,1,13,-0.55,x,x,x,x,x,x
O=C(O)CSc1ncnc2sc3c(c12)CCCC3,-2,x,-4,x,12*,0.006,0.0065*,u,0.0099*,0.018,0.0093
c1ccc(CC2CCN(c3nnnn3-c3ccccc3)CC2)cc1,6,-14,62*,-4,x,0.0067,0.0057,0.028,u,0.016*,0.009
CCOC(=O)C1=NNC2(c3ccccc3)C(=O)N(c3cccc(Br)c3)C(=O)C12 (stereo not drawn),0,-62,2,2,-1,x,x,x,x,x,x
O=C(C(Cc1ccccc1)n1cccc1)N1CCN(Cc2ccccc2)CC1 (stereo not drawn),0,35,2,-1,x,x,x,x,x,x,x
SMILES,RAM network inh,Yeast growth inh,WT yeast gro inh,Yeast life ext,KCC2 mod,KCC2 secondary,KCC2 bumet counter,KCC2 secondary2,HEK counter1,KCC2 retest ouab,HEK293 Tl flux2
CC(/C=C(\NC(=O)c1ccccc1)C(=O)N=Nc1c(O)[nH]c2ccc(C)cc12)=C\c1ccccc1,7,-24,10,-4,-0.45,x,x,x,x,x,x
Cc1ccc(C(=O)CSc2nnc(COc3cccc4cccnc34)o2)cc1,-1,-22,-7,-5,-4*,u,u,u,0.0069,0.014,0.01
CC(=O)C1=C(C)N=c2s/c(=C/c3ccc4c(c3)OCO4)c(=O)n2C1c1ccc(N(C)C)cc1 (stereo not drawn),x,x,10,x,x,x,x,x,x,x,x
CC(=O)Nc1ccc(NC(=O)c2ccc(CSc3ccccc3)o2)cc1,5,x,-21,x,-4.1*,0.0062,0.0072,0.025*,0.0071,0.015*,u
CCOC(=O)c1[nH]c2cc3c(cc2c1NC(=O)CN1CCN(CCO)CC1)OCO3,x,x,x,x,-1.4,x,x,x,x,x,x
CC(=O)Nc1ccc(NC(=O)Cc2ccc(S(=O)(=O)N3CCCCC3)s2)cc1,1,-44,-6,-1,-0.47,x,x,x,x,x,x
CCOC(=O)C1=C(C)N(C2CCCCC2)C(=O)C1,0,-8,-20,-8,x,x,x,x,x,x,x
COc1ccc(Nc2nnc(SCC(=O)c3cc(C)n(CC4CCCO4)c3C)s2)cc1 (stereo not drawn),3,-3,-1,0,-2,x,x,x,x,x,x
CNC(=S)Nc1cccc(S(=O)(=O)NC2=NCCC2)c1,2,x,14,x,0.042,x,x,x,x,x,x
O=c1c2ccccc2[nH]c(=S)n1CCCN1CCOCC1,3,-3,16,-2,0.9,x,x,x,x,x,x
Cc1sc(NC(=S)NC(=O)c2ccccc2)c(C#N)c1C,x,x,x,x,0.067,x,x,x,x,x,x
O=C(NNC(=S)NCc1ccc(Cl)cc1)c1ccc2c(c1)OCO2,0,x,9,x,1.3,x,x,x,x,x,x
C=CCN1C(c2ccc(OCC)cc2)=CS/C1=C(\C#N)c1nnc2n1CCCCC2,0,2,10,-5,-5.8*,0.013,0.0041,0.02*,0.0061*,0.011*,0.0083

# Source: PubChem BioAssay (several laboratories)
